Data reported in ChEMBL document CHEMBL4428127, “Discovery of 5-Phenyl-N-(pyridin-2-ylmethyl)-2-(pyrimidin-5-yl)quinazolin-4-amine as a Potent I Kur Inhibitor” (ACS Med Chem Lett, 2016).
Values belong to the molecule of their own block, whether it stands above or below them.

What was measured:
[1] = biological target: T1, Potassium voltage-gated channel subfamily A member 5 (Homo sapiens, UniProt P22460); assay: Inhibition of human Kv1.5 transfected in mouse LTK cells at 0.3 uM; format: cell-based
T1 sequence (P22460 whole entry): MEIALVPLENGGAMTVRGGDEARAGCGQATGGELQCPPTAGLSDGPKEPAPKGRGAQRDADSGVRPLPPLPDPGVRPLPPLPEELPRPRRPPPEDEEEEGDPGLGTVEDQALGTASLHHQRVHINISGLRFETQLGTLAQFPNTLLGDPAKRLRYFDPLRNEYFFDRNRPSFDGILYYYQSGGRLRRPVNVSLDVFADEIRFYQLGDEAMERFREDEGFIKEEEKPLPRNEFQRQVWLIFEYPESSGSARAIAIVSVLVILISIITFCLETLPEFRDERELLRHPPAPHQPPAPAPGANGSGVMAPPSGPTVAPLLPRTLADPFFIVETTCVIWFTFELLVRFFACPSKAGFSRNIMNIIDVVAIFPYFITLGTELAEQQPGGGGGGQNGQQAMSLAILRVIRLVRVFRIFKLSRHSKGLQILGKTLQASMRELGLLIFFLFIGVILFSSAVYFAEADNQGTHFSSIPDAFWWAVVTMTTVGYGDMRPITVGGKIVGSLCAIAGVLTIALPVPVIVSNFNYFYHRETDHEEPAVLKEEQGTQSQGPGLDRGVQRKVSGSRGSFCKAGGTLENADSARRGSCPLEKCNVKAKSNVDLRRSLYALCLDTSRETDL

[2] = biological target: Voltage-gated inwardly rectifying potassium channel KCNH2 (Homo sapiens, UniProt Q12809); assay: Inhibition of human ERG expressed in HEK293 cells by thallium flux assay; format: cell-based
Voltage-gated inwardly rectifying potassium channel KCNH2, sequence (Q12809 whole entry): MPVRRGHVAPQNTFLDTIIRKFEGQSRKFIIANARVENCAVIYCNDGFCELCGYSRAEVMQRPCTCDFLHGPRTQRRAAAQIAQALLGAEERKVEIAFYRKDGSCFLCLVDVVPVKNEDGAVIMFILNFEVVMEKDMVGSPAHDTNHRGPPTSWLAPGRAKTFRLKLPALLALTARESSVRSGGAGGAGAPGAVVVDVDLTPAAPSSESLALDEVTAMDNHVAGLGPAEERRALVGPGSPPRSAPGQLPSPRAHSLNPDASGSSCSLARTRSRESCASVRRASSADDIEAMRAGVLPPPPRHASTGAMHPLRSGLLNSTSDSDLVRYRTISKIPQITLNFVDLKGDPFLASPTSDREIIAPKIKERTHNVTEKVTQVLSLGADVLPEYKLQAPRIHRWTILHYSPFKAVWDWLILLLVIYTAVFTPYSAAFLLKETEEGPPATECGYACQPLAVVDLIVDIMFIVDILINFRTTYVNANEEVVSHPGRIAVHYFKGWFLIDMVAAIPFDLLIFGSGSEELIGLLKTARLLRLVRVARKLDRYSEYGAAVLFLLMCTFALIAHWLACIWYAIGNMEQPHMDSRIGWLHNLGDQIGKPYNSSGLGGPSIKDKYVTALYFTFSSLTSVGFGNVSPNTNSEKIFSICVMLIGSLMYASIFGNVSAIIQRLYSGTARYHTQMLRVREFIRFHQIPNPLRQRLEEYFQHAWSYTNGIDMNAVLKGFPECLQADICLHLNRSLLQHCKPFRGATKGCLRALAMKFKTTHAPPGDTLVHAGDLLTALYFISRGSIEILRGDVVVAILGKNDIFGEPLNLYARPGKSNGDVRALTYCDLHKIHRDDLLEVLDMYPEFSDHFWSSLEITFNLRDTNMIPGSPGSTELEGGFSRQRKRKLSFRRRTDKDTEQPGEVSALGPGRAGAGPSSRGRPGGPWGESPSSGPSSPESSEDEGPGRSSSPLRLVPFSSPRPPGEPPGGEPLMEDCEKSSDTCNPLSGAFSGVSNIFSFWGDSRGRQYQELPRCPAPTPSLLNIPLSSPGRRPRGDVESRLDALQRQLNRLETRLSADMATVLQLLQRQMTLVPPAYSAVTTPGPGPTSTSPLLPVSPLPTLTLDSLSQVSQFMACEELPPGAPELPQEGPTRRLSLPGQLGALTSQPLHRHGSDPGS

[3] = biological target: T1, Potassium voltage-gated channel subfamily A member 5; assay: Inhibition of human Kv1.5 transfected in mouse LTK cells; format: cell-based
[4] = Drug uptake in brain of rat VERP model at 3 mg/kg, iv as 5 mins infusion measured 10 mins post dose; format: ADME, organism-based; details: read-out: Drug uptake
In short: (§1)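 Rat VERP model, i.v. infusion over 5 min at 3 or 10 mg/kg. Plasma and brain concentrations measured 10 min after the end of infusion.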

[5] = Toxicity in rabbit assessed as change in mean blood pressure at 3 mg/kg, iv as 30 mins infusion measured at 20 mins; format: organism-based, Oryctolagus cuniculus; details: in vivo
In short: (§2)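 Anesthetized rabbits given 3 mg/kg i.v. in DMF vehicle, infused over 30 min, n = 3–4. Atrial ERP, VERP, QTc (Delta QTc cf), systolic and mean blood pressure, and heart rate recorded as change at 20 min. Plasma concentration sampled at the end of infusion.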

[6] = Toxicity in rabbit assessed as change in corrected QT time interval at 3 mg/kg as 30 mins infusion; format: organism-based, Oryctolagus cuniculus; details: in vivo, iv, 0.5 h; in short: as §2
hERG (KCNH2) [7] = biological target: T2, hERG (KCNH2) (Homo sapiens, UniProt Q12809); assay: Inhibition of human ERG expressed in HEK293 cells at 10 uM by thallium flux assay; format: cell-based; details: HEK293 cells that express hERG
T2 sequence (Q12809 whole entry, the tested form may be a part): as the sequence (Q12809 whole entry) above

[8] = Toxicity in rabbit assessed as change in heart rate at 3 mg/kg, iv as 30 mins infusion measured at 20 mins; format: organism-based, Oryctolagus cuniculus; details: in vivo; in short: as §2
[9] = Half life in Sprague-Dawley rat hemodynamic/VERP model at 2 mg/kg, iv; format: ADME, organism-based; details: in vivo
[10] = Volume of distribution at steady state in Sprague-Dawley rat hemodynamic/VERP model at 2 mg/kg, iv; format: ADME, organism-based; details: in vivo, read-out: Vdss
[11] = Clearance in Sprague-Dawley rat hemodynamic/VERP model at 2 mg/kg, iv; format: ADME, organism-based; details: in vivo
Rattus norvegicus = assay: Pro-arrhythmic activity in rat assessed as increase in ventricular effective refractory period at 10 mg/kg, iv as 10 mins infusion; format: ADME, organism-based; details: in vivo
In short: (§3)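 Rats fitted with a multielectrode catheter in the left ventricle to record ventricular effective refractory period. Dose 10 mg/kg i.v. infused over 10 min, n = 2. Percent VERP increase reported together with the plasma concentration reached.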

[12] = Plasma concentration in rat VERP model at 3 mg/kg, iv as 5 mins infusion measured 10 mins post dose; format: ADME, organism-based; in short: as §1
[13] = Drug uptake in brain of rat VERP model at 10 mg/kg, iv as 5 mins infusion measured 10 mins post dose; format: ADME, organism-based; details: read-out: Drug uptake; in short: as §1
[14] = Toxicity in Sprague-Dawley rat VEPR model assessed as seizures at plasma concentration of 7.7 uM administered at 10 mg/kg, iv; format: organism-based; details: in vivo
Cytochrome P450 2C9 [15] = biological target: T3, Cytochrome P450 2C9 (Homo sapiens, UniProt P11712); assay: Inhibition of CYP2C9 (unknown origin) at 4 uM; format: ADME
T3 sequence (P11712 whole entry): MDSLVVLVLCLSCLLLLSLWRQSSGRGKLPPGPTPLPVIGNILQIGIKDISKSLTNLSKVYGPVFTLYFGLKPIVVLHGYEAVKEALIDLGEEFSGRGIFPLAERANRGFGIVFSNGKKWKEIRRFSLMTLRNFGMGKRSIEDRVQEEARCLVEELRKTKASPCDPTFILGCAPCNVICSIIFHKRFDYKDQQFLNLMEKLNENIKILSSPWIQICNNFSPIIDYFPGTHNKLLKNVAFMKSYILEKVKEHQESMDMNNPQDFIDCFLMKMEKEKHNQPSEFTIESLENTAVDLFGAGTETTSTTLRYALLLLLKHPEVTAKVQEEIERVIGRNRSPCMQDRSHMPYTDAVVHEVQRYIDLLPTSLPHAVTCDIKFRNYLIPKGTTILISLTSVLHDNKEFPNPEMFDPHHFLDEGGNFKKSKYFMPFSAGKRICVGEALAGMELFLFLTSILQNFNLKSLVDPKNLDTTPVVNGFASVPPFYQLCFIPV

Cytochrome P450 2C19 [16] = biological target: T4, Cytochrome P450 2C19 (Homo sapiens, UniProt P33261); assay: Inhibition of CYP2C19 (unknown origin) at 3 uM; format: ADME
T4 sequence (P33261 whole entry, the tested form may be a part): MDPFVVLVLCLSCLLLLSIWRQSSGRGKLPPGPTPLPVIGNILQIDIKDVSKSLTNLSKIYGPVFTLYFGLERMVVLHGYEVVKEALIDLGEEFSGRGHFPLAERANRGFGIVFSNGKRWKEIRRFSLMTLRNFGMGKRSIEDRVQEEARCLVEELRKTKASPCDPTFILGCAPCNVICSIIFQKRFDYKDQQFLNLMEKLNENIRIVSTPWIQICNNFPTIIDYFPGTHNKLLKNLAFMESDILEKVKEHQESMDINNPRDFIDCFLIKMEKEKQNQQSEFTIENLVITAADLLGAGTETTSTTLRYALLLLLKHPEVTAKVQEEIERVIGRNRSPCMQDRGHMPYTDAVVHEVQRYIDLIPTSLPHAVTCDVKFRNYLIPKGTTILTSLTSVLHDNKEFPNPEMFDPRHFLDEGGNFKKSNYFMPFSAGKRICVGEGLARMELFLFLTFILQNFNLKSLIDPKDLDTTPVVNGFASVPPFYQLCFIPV

[17] = Plasma concentration in rat VERP model at 10 mg/kg, iv as 5 mins infusion measured 10 mins post dose; format: ADME, organism-based; in short: as §1
[18] = Metabolic stability in rat liver microsomes assessed as parent compound remaining at 10 mins; format: ADME, Microsome; details: read-out: Stability
In short: (§4)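 Compound incubated with rat or mouse liver microsomes; percent parent remaining measured at 10 min.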

Oryctolagus cuniculus = assay: Increase in atrial effective refractory period in rabbit at 3 mg/kg, iv as 30 mins infusion measured at 20 mins; format: functional; in short: as §2
[19] = Metabolic stability in mouse liver microsomes assessed as parent compound remaining at 10 mins; format: ADME, Microsome; details: read-out: Stability; in short: as §4
[20] = Oral bioavailability in Sprague-Dawley rat hemodynamic/VERP model at 5 mg/kg; format: ADME, organism-based; details: in vivo
[21] = Toxicity in rabbit assessed as change in systolic blood pressure at 3 mg/kg, iv as 30 mins infusion measured at 20 mins; format: organism-based, Oryctolagus cuniculus; details: in vivo; in short: as §2
[22] = Plasma concentration in rabbit at 3 mg/kg, iv as 30 mins infusion; format: ADME, organism-based, Oryctolagus cuniculus; in short: as §2
[23] = Half life in Sprague-Dawley rat hemodynamic/VERP model at 5 mg/kg, po; format: ADME, organism-based; details: in vivo
hERG (KCNH2) [24] = biological target: T2, hERG (KCNH2); assay: Inhibition of human ERG expressed in HEK293 cells at 0.3 uM by thallium flux assay; format: cell-based; details: HEK293 cells that express hERG
[25] = Pro-arrhythmic activity in rat assessed as plasma concentration required to increase 98 +/- 3% ventricular effective refractory period at 10 mg/kg, iv as 10 mins infusion; format: ADME, organism-based; in short: as §3
[26] = Stability in rat liver microsomes; format: ADME, Microsome
hERG (KCNH2) [27] = biological target: T2, hERG (KCNH2); assay: Inhibition of human ERG expressed in HEK293 cells at 1 uM by thallium flux assay; format: cell-based; details: HEK293 cells that express hERG
Cytochrome P450 2C19 [28] = biological target: T4, Cytochrome P450 2C19; assay: Inhibition of CYP2C19 (unknown origin) at 1 uM; format: ADME
Cytochrome P450 2C9 [29] = biological target: T3, Cytochrome P450 2C9; assay: Inhibition of CYP2C9 (unknown origin) at 1 uM; format: ADME

SMILES: Cc1n[nH]c(C)c1-c1nc(NCc2ccccn2)c2c(-c3ccccc3)cccc2n1
inhibition [1]: 20%

SMILES: COc1ncc(-c2nc(NCc3ccccn3)c3c(-c4ccccc4)cccc3n2)cn1
IC50 [3]: 100 nM

SMILES: Cc1noc(C)c1-c1nc(NCc2ccccn2)c2c(-c3ccccc3)cccc2n1
IC50 [2]: 3100 nM
IC50 [3]: 90 nM

SMILES: Cn1cncc1-c1nc(NCc2ccccn2)c2c(-c3ccccc3)cccc2n1
inhibition [1]: 41%
IC50 [2]: 2700 nM

SMILES: Fc1cccc(-c2cccc3nc(-c4cncnc4)nc(NCc4ccccn4)c23)c1
inhibition [1]: 37%

SMILES: COCCNc1ncc(-c2nc(NCc3ccccn3)c3c(-c4ccccc4)cccc3n2)cn1
inhibition [1]: 20%

SMILES: c1ccc(-c2cccc3nc(-c4cncnc4)nc(NCc4ccccn4)c23)cc1
concentration at 10 min [4]: 8.8 µM
Activity [5]: -3.8%
Time [6]: 13 ms
inhibition at 10 µM (hERG (KCNH2) [7]): 43%
Activity [8]: -3.1%
half-life [9]: 15 h
Vd [10]: 5.2 L/kg
clearance [11]: 4.6 mL/min/kg
Activity (Rattus norvegicus): Non-Toxic
concentration at 10 min [12]: 3.1 µM
concentration at 10 min [13]: 25 µM
Activity [14]: Non-Toxic
inhibition (INH) (Cytochrome P450 2C9 [15]): Active
inhibition (INH) (Cytochrome P450 2C19 [16]): Active
concentration at 10 min [17]: 7.7 µM
remaining at 10 min [18]: 58%
IC50 [3]: 90 nM
Activity (Oryctolagus cuniculus): 21.4%
remaining at 10 min [19]: 75%
bioavailability [20]: 6.3%
Activity [21]: -3.4%
concentration at 0.5 h [22]: 2.7 µM
half-life [23]: 3.5 h

SMILES: FC(F)(F)c1ccc(-c2cccc3nc(-c4cncnc4)nc(NCc4ccccn4)c23)cc1
IC50 [3]: 150 nM

SMILES: Fc1ccc(-c2cccc3nc(-c4cncnc4)nc(NCc4ccccn4)c23)cc1
IC50 [3]: 250 nM

SMILES: NC(=O)c1ccc(-c2cccc3nc(-c4cncnc4)nc(NCc4ccccn4)c23)cc1
inhibition [1]: 8%

SMILES: O=c1ccc(-c2nc(NCc3ccccn3)c3c(-c4ccccc4)cccc3n2)c[nH]1
IC50 [3]: 110 nM
inhibition at 0.3 µM (hERG (KCNH2) [24]): 91%

SMILES: c1ccc(-c2cccc3nc(-c4ccncc4)nc(NCc4ccccn4)c23)cc1
IC50 [2]: 6700 nM
IC50 [3]: 40 nM

SMILES: c1ccc(-c2cccc3nc(-c4cccnc4)nc(NCc4ccccn4)c23)cc1
inhibition (INH) (Cytochrome P450 2C19 [28]): Active
inhibition (INH) (Cytochrome P450 2C9 [29]): Active
remaining at 10 min [18]: 7%
IC50 [3]: 60 nM
remaining at 10 min [19]: 22%

SMILES: COc1cncc(-c2nc(NCc3ccccn3)c3c(-c4ccccc4)cccc3n2)c1
IC50 [3]: 120 nM

SMILES: N#Cc1ccc(-c2nc(NCc3ccccn3)c3c(-c4ccccc4)cccc3n2)cn1
IC50 [3]: 130 nM
inhibition at 1 µM (hERG (KCNH2) [27]): 51%

More lines, main results first:

inhibition [1]: 9%
SMILES: Clc1nc(NCc2ccccn2)c2cccc(-c3ccccc3)c2n1

IC50 [3]: 50 nM
SMILES: c1ccc(-c2cccc3nc(-c4cncs4)nc(NCc4ccccn4)c23)cc1
IC50 [2]: 6200 nM

inhibition [1]: 72%
SMILES: Cc1nc(NCc2ccccn2)c2c(-c3ccccc3)cccc2n1
IC50 [2]: 4600 nM

inhibition [1]: 9%
SMILES: Clc1nc(NCc2ccccn2)c2ccc(-c3ccccc3)cc2n1

IC50 [3]: 170 nM
SMILES: c1ccc(-c2cccc3nc(C4CC4)nc(NCc4ccccn4)c23)cc1

inhibition [1]: 14%
SMILES: Clc1nc(NCc2ccccn2)c2cc(-c3ccccc3)ccc2n1

IC50 [3]: 50 nM
SMILES: N#Cc1nc(NCc2ccccn2)c2c(-c3ccccc3)cccc2n1
IC50 [2]: > 80000 nM

inhibition [1]: 86%
half-life [9]: 7.3 h
Vd [10]: 2.3 L/kg
clearance [11]: 8.2 mL/min/kg
Stability [26]: Unstable
IC50 [3]: 70 nM
bioavailability [20]: 10%
concentration at 0.5 h [22]: 9.1 µM
half-life [23]: 1.9 h
SMILES: Clc1nc(NCc2ccccn2)c2c(-c3ccccc3)cccc2n1
Activity [5]: -1%
Activity [8]: -3.2%
Activity (Rattus norvegicus): 98%
concentration at 10 min [25]: 26 µM
IC50 [2]: > 80000 nM
Activity (Oryctolagus cuniculus): 9%
Activity [21]: 0.1%

inhibition [1]: 59%
SMILES: CN(C)c1nc(NCc2ccccn2)c2c(-c3ccccc3)cccc2n1
IC50 [2]: 2500 nM

IC50 [3]: 80 nM
SMILES: FC(F)(F)c1nc(NCc2ccccn2)c2c(-c3ccccc3)cccc2n1
IC50 [2]: 10000 nM

IC50 [3]: 160 nM
SMILES: c1ccc(-c2cccc3nc(-c4cn[nH]c4)nc(NCc4ccccn4)c23)cc1
inhibition at 1 µM (hERG (KCNH2) [27]): 88%

inhibition [1]: 9%
SMILES: NC(=O)c1nc(NCc2ccccn2)c2c(-c3ccccc3)cccc2n1
